Data: publication PMC2766535 (Journal of separation science, 2009)

Target: human serum albumin (HSA) (Homo sapiens, UniProt P02768)
Test: frontal analysis, high-performance affinity chromatography on immobilized HSA
Format: binding
How it was run: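 Fatty-acid-free HSA immobilized by Schiff base on diol silica (40 (± 2) mg HSA/g silica), packed in a 5 cm × 2.1 mm i.d. column. A column without HSA corrected for non-specific binding. Test compound (0.5 µM to 30 µM) in pH 7.4, 0.067 M potassium phosphate was applied at 0.5 mL/min, 37°C, until plateau. Detection at 260 nm; mean breakthrough times were used.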

Sequence of human serum albumin (HSA) (P02768 25-609): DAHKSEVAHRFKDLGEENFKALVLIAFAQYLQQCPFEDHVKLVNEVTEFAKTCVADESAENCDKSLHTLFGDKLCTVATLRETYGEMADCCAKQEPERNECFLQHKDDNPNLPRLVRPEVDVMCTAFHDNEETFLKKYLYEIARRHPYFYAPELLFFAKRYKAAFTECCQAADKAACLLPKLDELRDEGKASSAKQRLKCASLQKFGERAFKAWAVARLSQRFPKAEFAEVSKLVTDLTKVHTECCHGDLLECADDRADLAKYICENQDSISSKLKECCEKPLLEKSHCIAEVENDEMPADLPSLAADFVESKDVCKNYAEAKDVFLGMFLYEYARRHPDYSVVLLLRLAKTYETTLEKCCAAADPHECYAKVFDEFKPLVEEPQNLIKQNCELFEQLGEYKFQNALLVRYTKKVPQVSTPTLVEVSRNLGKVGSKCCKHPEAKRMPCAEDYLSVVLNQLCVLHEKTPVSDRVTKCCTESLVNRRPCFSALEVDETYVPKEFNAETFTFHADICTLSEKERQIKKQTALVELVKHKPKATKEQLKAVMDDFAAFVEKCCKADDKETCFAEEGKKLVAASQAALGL

Kd [µM] | Compound
9.09 | O=C(O)CCc1c[nH]c2ccccc12 [Indole-3-propionic acid]
8.33 | OCc1c[nH]c2ccccc12 [Indole-3-methanol]
1.03 | O=C(O)CCCc1c[nH]c2ccccc12 [Indole-3-butyric acid]
18.9 | Cc1c[nH]c2ccccc12 [3-Methylindole]
12.8 | CC(=O)c1c[nH]c2ccccc12 [3-Acetylindole]
